Bioassay records from PubChem BioAssay.
Scp1 inh = inhibitors of human Scp-1 phosphatase | actives 0.88% (n = 340,000) | inhibition, % at 20 µM | Recombinant Scp1, phosphopeptide, malachite green phosphate absorbance;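 active = inhibition above about 50% at 20 µM, limit read from the data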;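 note: plate controls were DMSO wells with enzyme for no effect and wells lacking enzyme for full effect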
Target sequence (Q9GZU7 76-261 limits assumed): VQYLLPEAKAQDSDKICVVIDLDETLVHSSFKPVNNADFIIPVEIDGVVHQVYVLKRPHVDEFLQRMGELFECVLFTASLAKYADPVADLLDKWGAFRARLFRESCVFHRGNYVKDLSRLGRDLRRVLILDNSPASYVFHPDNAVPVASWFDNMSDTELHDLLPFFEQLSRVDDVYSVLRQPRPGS
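Test system – truncated SCP-1 phosphatase (76-261aa) · Reagent – Phosphorylated 17-residue peptide substrate · Incubation – 45 min room-temperature reaction, 5 min colour, 30 min stabiliser · Detection – colorimetric phosphate reagent with accelerator and stabiliser, absorbance at 630 nm · Measure – % inhibition at 20 µM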
CSN inh = CSN deneddylation inhibition; Q92905; Purified CSN, SCF-Nedd8-OG deneddylation, fluorescence polarization; inhibition, % at 12.5 µM; actives 0.38% (n = 360,000);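 active = pattern-corrected inhibition above about 35%, with an unprinted fluorescence ratio check between 0.5 and 1.5, limit read from the data, passing the limit was not always enough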;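 note: 0% = enzyme with substrate and 100% = substrate without enzyme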
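Assay system: Purified human Csn5 enzyme expressed in HEK293T cells | Amount: Enzyme 0.24 nM | Measured by: Fluorescence polarization readout | Medium: Tris/NaCl/DTT buffer, pH 7.5 | Compound dosing: One concentration, 12.5 µM, 0.25% DMSO | Times: 90 min incubation of compound, enzyme and substrate at room temperature | Control set: no-enzyme wells high, enzyme-with-substrate wells low | Read-out: % inhibition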
SUMO1-SIM PPI = alters human SUMO1 binding to SIM partners | actives 0.33% (n = 360,000) | SUMO1 binding to a labelled peptide, TR-FRET, 1 h | P63165 | AID 602429 | inhibition, % at 20 µM; in the data active = inhibition above about 37%
Target sequence (P63165 whole entry, looked up): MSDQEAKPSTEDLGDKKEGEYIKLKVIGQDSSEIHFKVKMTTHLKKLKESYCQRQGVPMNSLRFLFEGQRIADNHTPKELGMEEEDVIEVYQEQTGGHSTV
DNMT1 block = DNMT1 (human) enzyme inhibition | inhibition (reported as % activation of signal), % at 10 µM | DNMT1 molecular beacon, Hinp1I cleavage, fluorescence | actives 0.83% (n = 360,000) | AID 588458; in the data active = inhibition above about 50%
LMPTP inh = LMPTP (human) inhibition; P24666; recombinant LMPTP-A, OMFP fluorogenic substrate, fluorescence intensity; inhibition, % at 20 µM; actives 0.22% (n = 360,000); AID 651560;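 active = compounds that cut the enzyme signal by at least half of the control window in the single-dose screen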;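 note: plate controls were DMSO wells with enzyme plus substrate for no effect and substrate without enzyme for full effect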
Target sequence (P24666 whole entry, looked up): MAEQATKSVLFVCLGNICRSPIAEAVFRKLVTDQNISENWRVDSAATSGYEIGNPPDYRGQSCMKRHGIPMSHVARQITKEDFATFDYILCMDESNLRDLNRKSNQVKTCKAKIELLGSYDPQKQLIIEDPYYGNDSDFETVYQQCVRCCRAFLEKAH
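Test system – LMPTP-A phosphatase enzyme · Quantity – 0.625 nM LMPTP-A final · Reagent – OMFP substrate, 400 µM final · Dosing – one test concentration per compound, 20 µM, with 3% DMSO overall · Timing – 50 min enzyme reaction at room temperature, protected from light · Detection – fluorescence intensity · Controls – substrate-only low control, DMSO enzyme-plus-substrate high control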
STEP block = inhibitors of human striatal-enriched phosphatase STEP; P54829; recombinant STEP, OMFP fluorogenic substrate, fluorescence; inhibition, % at 20 µM; actives 0.25% (n = 360,000);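 active = inhibition at 20 µM, scaled per plate between control wells, above about 37%, limit read from the data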;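 note: 0% = DMSO with enzyme and substrate and 100% = substrate only without enzyme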
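Assay system: isolated STEP enzyme / Timing: 20 min at room temperature, dark / Doses: 20 µM, 1% DMSO / Technique: fluorescence intensity, excitation 480 nm, emission 540 nm / Reagent: fluorogenic phosphatase substrate OMFP at 25 µM final / Measure: percent inhibition scaled to no-enzyme and uninhibited-enzyme controls, plate-pattern corrected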
Scp1 confirm = confirmation of human Scp-1 phosphatase inhibitors; recombinant SCP-1 catalytic domain, phosphate release, malachite green absorbance; inhibition, % at 20 µM; actives 61% (n = 2,500); shares compounds with Scp1 inh;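 note: plate controls were DMSO with enzyme for no effect and buffer wells lacking enzyme for full effect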
MG interference = counter-screen for Scp-1 inhibitors: colorimetric interference; apparent inhibition (interference), % at 20 µM; 2,500 tested, under 10 active; Colorimetric interference counterscreen, malachite green absorbance 630 nm; AID 540313; shares compounds with Scp1 inh;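 note: compounds added after enzyme reaction finished so only phosphate colour detection is probed; plate controls were DMSO wells with completed Scp-1 reaction for no effect and substrate wells lacking enzyme for full effect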
Scp-1 Tm shift = Scp-1 (human) binding by thermal shift | Recombinant SCP1, Sypro Orange thermal shift Tm | actives 25% (n = 1,500) | thermal shift relative to vanadate control, % at 40 µM | AID 540329 | shares compounds with Scp1 inh;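 active = substances whose mean melting-temperature shift, as a percentage of the reference inhibitor's shift, reaches about 5.3%, limit read from the data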;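 note: 0% = Tm of DMSO wells and 100% = Tm with sodium orthovanadate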
* hit, by the source's call; . = no result shown. An excerpt weighted towards active compounds, which were near 2% of everything screened.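 Rule for the calls, unless noted: active = inhibition of at least 30% at 20 µM; inactive = the rest.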

SMILES	Scp1 inh	CSN inh	SUMO1-SIM PPI	DNMT1 block	LMPTP inh	STEP block	Scp1 confirm	MG interference	Scp-1 Tm shift
COc1ccc(NC(=O)COC(=O)c2ccc(S(=O)(=O)N3CCCCC3)cc2)c(OC)c1	.	3	-6	-6	1	-1	.	.	.
COc1ccc(N(CC(=O)N2CCOCC2)S(C)(=O)=O)cc1Cl	-7	4	4	1	0	1	.	.	.
CC(C)(C)C(=O)Nc1nnc(SCC(=O)Nc2nccs2)s1	-10	-2	1	1	0	0	.	.	.
O=C(O)COc1ccc(Br)cc1/C=N/O	60*	5	0	19	3	11	52*	-3	-14
Cc1ccc(C)c(N(CC(=O)NC2CCCC2)S(=O)(=O)c2ccccc2)c1	-2	1	3	-1	0	0	.	.	.
C[n+]1c(/C=C/c2ccc(O)cc2)ccc2ccccc21	51*	10	-52	-5	3	0	-20	-13	.
C=CCN1CC(C(=O)N2CCC(Cc3ccc(Cl)cc3)(C(=O)OCC)CC2)CC1=O (stereo not drawn)	-17	1	-6	-1	0	1	.	.	.
Cc1cc2cc(CCNC(=O)CCCc3ccccc3)c(=O)[nH]c2cc1C	9	2	3	3	1	0	.	.	.
Cc1cc(C)n2c(SC/C(O)=C(\C#N)c3nc4ccccc4[nH]3)nnc2n1	76*	25	35	49	17	0	63*	-5	11*
COc1cc2cnc(-c3ccccc3)c(-c3cc(OC)c(OC)c(OC)c3)c2cc1OC	61*	-4	2	3	0	-1	37*	0	-8
CCC(O)(CC)C(=O)NN(C(=O)CCl)c1ccccc1	-8	-5	4	4	0	-2	.	.	.
COc1ccc2nc(SCC(=O)NN)cc(C)c2c1	87*	-6	-2	-15	1	3	-8	-11	.
N=C1C(c2nc3ccccc3s2)=C(O)CN1NC(=O)c1ccccc1[N+](=O)[O-]	16	-5	1	12	7	2	.	.	.
CCOC(=O)C1CCCN(CC(O)COCc2ccccc2OC)C1 (stereo not drawn)	-5	2	3	2	0	-4	.	.	.
COc1ccc(OC)c(Nc2nc(-c3sc(NC(=O)C(C)(C)C)nc3C)cs2)c1	12	2	-6	-30	0	0	.	.	.
COc1ccc(NC(=S)N(CCCN2CCOCC2)C(C)c2cc3ccccc3o2)cc1 (stereo not drawn)	64*	6	-1	-1	-3	3	-12	-9	.
COc1cc(Cl)c(C)cc1NC(=O)CSc1sc2c(O)cc(=O)[nH]c2c1C#N	65*	22	23	44	35	16	76*	0	13*
COc1ccccc1-n1c(SCC(=O)N2CCCCC2)nc2cccnc21	95*	-1	-4	1	-1	-3	-21	-15	.
CCC(C)NC(=O)CNC(=O)c1nn(-c2ccc(OC)cc2OC)c(=O)c2ccccc12 (stereo not drawn)	-8	1	-5	2	1	-1	.	.	.
Cc1cc(SCCC(=O)O)nc2c(C)cccc12	-12	0	-1	3	-1	2	.	.	.
COn1c(=O)c(-c2ccc(C)cc2)[n+]([O-])c2ccccc21	-4	-4	-28	-3	0	0	.	.	.
Cc1nn(CCc2nn[nH]n2)c2nc(-c3ccccc3)cc(C(F)(F)F)c12	64*	0	4	2	0	-3	71*	-4	-11
N#CC1=C(SCC(=O)Nc2ccc(C(=O)O)cc2)NC(=O)CC1c1ccco1 (stereo not drawn)	52*	11	27	28	0	22	46*	-14	5
CCOc1ccccc1-c1nc(-c2cc3ccc(C)cc3[nH]c2=O)no1	57*	12	0	4	3	33	39*	-4	-4
Clc1ccc(C=NN2CCCCCC2)c(Cl)c1	67*	-1	2	3	1	-1	-14	-19	.
SMILES	Scp1 inh	CSN inh	SUMO1-SIM PPI	DNMT1 block	LMPTP inh	STEP block	Scp1 confirm	MG interference	Scp-1 Tm shift
COCCN(C(=O)C1CCN(C(=O)c2ccccc2C)CC1)c1c(N)n(CC(C)C)c(=O)[nH]c1=O	63*	-5	1	6	-2	-4	77*	-17	-1
Cc1ccc(SCC(=O)OCC(=O)NCCC2=CCCCC2)cc1	-2	5	-1	1	1	2	.	.	.
Fc1cccc(Cc2c(-c3ccccc3)nc3c4ccccc4ccn23)c1	.	2	8	.	5	.	.	.	.
Cc1ccc(N(C(=O)c2snc(C(N)=O)c2N)C(C(=O)NC2CCCC2)c2ccc(C)o2)cc1 (stereo not drawn)	-1	1	-3	-3	2	1	.	.	.
CN(C)c1ccc(/C=C2\SC(=S)N(Nc3ncc(C(F)(F)F)cc3Cl)C2=O)cc1	-7	-68	-6	9	2	-67	.	.	.
CC(=O)OCCCn1c(C)[n+](C)c2cc(Cl)c(Cl)cc21	73*	1	-3	9	-1	-4	-7	-11	.
CCN1/C(=C\C=C(C(C)=O)C(C)=O)Sc2ccccc21	-7	130	-54	11	14	1	.	.	.
Cc1ccc(-c2ccc(/C=C3/NC(=O)NC3=O)o2)cc1[N+](=O)[O-]	1	10	4	-2	1	1	.	.	.
COc1ccc(OC)c(/C=N/N(CCC#N)C2=NS(=O)(=O)c3ccccc32)c1	76*	-1	2	-4	0	-2	-15	-16	.
Cc1ccc(N(C(=O)Cc2cccs2)C(C(=O)NC2CCCCC2)c2ccccn2)cc1C (stereo not drawn)	-2	1	-2	-5	0	1	.	.	.
O=[N+]([O-])c1ccccc1OCCN1CCOCC1	-5	1	-1	0	0	-2	.	.	.
O=C1CCN(Cc2ccccc2)S(=O)(=O)c2ccc(F)cc21	52*	-3	1	20	-1	-3	2	-17	.
CCn1c(CNC(=O)COc2ccc(C(C)C)cc2)nnc1SCC(=O)Nc1cc(F)ccc1C	85*	-6	2	1	-1	-2	46*	-17	-6
